Test results published in ChEMBL document CHEMBL3271979, “Inhibition of solid tumors by nitrosoureas. 1. Lewis lung carcinoma” (1977).
The source made the active and inactive calls. The calls are words filed in the database; no cut-off is given here.

What was measured:
[1] = system: Mus musculus; assay: Antitumor activity against mouse advanced Lewis lung carcinoma allografted in BDF1 mouse assessed as complete regression of established tumor at 21 mg/kg, ip administered as single dose on 7th day post-tumor implantation; assay type: functional, organism-based; parameters: dose 21 mg/kg
In short: (§1)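 BDF1 mice (C57Blk/6 × DBA/2) implanted sc by trocar with Lewis lung tumor fragments of about 40 mg, taken only from bacteriologically sterile donor tumors. Mice bearing tumors of about 400 mg (day 6-7) were selected. Each received a single ip dose on day 7, at or below the LD10 in normal mice. Groups were of 10 mice. Tumor weight was taken from calipers as w = ab²/2, measured at least twice weekly. Matched non-tumor mice served as toxicity controls.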

[2] = Antitumor activity against mouse advanced Lewis lung carcinoma allografted in BDF1 mouse assessed as increase in host life span at 48 mg/kg, ip administered as single dose on 7th day post-tumor implantation; assay type: functional; details: route intraperitoneal
In short: (§2)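 BDF1 mice (C57Blk/6 × DBA/2) implanted sc by trocar with about 40 mg Lewis lung tumor fragments from bacteriologically sterile donors. Advanced-disease groups held tumors of about 400 mg by day 6-7, sized by caliper (w = ab²/2). Single ip injection on day 7, in water or saline vehicle, at or below the LD10 in normal mice. Tumors measured at least twice weekly.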

[3] = Antitumor activity against mouse advanced Lewis lung carcinoma allografted in BDF1 mouse assessed as increase in host life span at 32 mg/kg, ip administered as single dose on 7th day post-tumor implantation; assay type: functional; details: route intraperitoneal; in short: as §2
[4] = Antitumor activity against mouse advanced Lewis lung carcinoma allografted in ip dosed BDF1 mouse assessed as increase in host lifespan administered as single dose on day 6 or 7 post-tumor implantation; assay type: functional
In short: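 Advanced Lewis lung model: about 40 mg fragments implanted sc by trocar into BDF1 mice, and mice with tumors of about 400 mg (day 6-7) selected. Tumor weight from calipers, w = ab²/2. Agent given as one ip dose in distilled water or physiological saline. Nontumor-bearing mice received matching doses as toxicity controls.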

[5] = system: Mus musculus; assay: Antitumor activity against mouse advanced Lewis lung carcinoma allografted in ip dosed BDF1 mouse assessed as complete regression of established tumor administered as single dose on day 6 or 7 post-tumor implantation; assay type: functional, organism-based; in short: as §1
[6] = Antitumor activity against mouse early Lewis lung carcinoma allografted in BDF1 mouse assessed as increase in host life span at 21 mg/kg, ip administered as single dose on 1 or 2 days post-tumor implantation; assay type: functional; details: route intraperitoneal
In short: (§3)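 BDF1 mice (C57Blk/6 × DBA/2) implanted sc by trocar with ~40 mg Lewis lung tumor fragments from bacteriologically sterile donor tumors. Single ip dose on day 1 or 2, as a solution or suspension in water (CMC or gum acacia) or saline (HPC or Tween 80). Read-out is […]. Same-dose toxicity controls were run in nontumor-bearing mice.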

[7] = system: Mus musculus; assay: Antitumor activity against mouse advanced Lewis lung carcinoma allografted in BDF1 mouse assessed as disease cure at 48 mg/kg, ip administered as single dose on 7th day post-tumor implantation measured for 80 days post-drug treatment; assay type: functional, organism-based; parameters: dose 48 mg/kg; in short: as §1
[8] = Antitumor activity against mouse early Lewis lung carcinoma allografted in BDF1 mouse assessed as increase in host life span at 48 mg/kg, ip administered as single dose on 1 or 2 days post-tumor implantation; assay type: functional; details: route intraperitoneal; in short: as §3
[9] = system: Mus musculus; assay: Antitumor activity against mouse advanced Lewis lung carcinoma allografted in BDF1 mouse assessed as disease cure at 32 mg/kg, ip administered as single dose on 7th day post-tumor implantation measured for 80 days post-drug treatment; assay type: functional, organism-based; parameters: dose 32 mg/kg; in short: as §1
[10] = system: Mus musculus; assay: Antitumor activity against mouse advanced Lewis lung carcinoma allografted in BDF1 mouse assessed as complete regression of established tumor at 48 mg/kg, ip administered as single dose on 7th day post-tumor implantation; assay type: functional, organism-based; parameters: dose 48 mg/kg; in short: as §1
[11] = system: Mus musculus; assay: Antitumor activity against mouse advanced Lewis lung carcinoma allografted in BDF1 mouse assessed as disease cure at 21 mg/kg, ip administered as single dose on 7th day post-tumor implantation measured for 80 days post-drug treatment; assay type: functional, organism-based; parameters: dose 21 mg/kg; in short: as §1
[12] = system: Mus musculus; assay: Antitumor activity against mouse advanced Lewis lung carcinoma allografted in BDF1 mouse assessed as complete regression of established tumor at 32 mg/kg, ip administered as single dose on 7th day post-tumor implantation; assay type: functional, organism-based; parameters: dose 32 mg/kg; in short: as §2
[13] = Antitumor activity against mouse early Lewis lung carcinoma allografted in BDF1 mouse assessed as time delay in tumor growth at 21 mg/kg, ip administered as single dose on 1 or 2 days post-tumor implantation; assay type: functional; details: route intraperitoneal
In short: (§4)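 BDF1 mice (C57Blk/6 × DBA/2) implanted sc by trocar with ~40 mg Lewis lung tumor fragments from bacteriologically sterile donors. A single ip dose was given on day 1 or 2, as a solution or suspension in water or saline with suspending agent, at ≤0.5 ml. Tumors were measured by caliper at least twice weekly, with weight = ab²/2. Delay was taken as the days for the tumor to reach 1 g.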

[14] = Antitumor activity against mouse advanced Lewis lung carcinoma allografted in BDF1 mouse assessed as increase in host life span at 21 mg/kg, ip administered as single dose on 7th day post-tumor implantation; assay type: functional; details: route intraperitoneal; in short: as §2
[15] = system: Mus musculus; assay: Antitumor activity against mouse advanced Lewis lung carcinoma allografted in ip dosed BDF1 mouse assessed as disease cure administered as single dose on day 6 or 7 post-tumor implantation; assay type: functional, organism-based; in short: as §1
[16] = Antitumor activity against mouse early Lewis lung carcinoma allografted in BDF1 mouse assessed as time delay in tumor growth at 48 mg/kg, ip administered as single dose on 1 or 2 days post-tumor implantation; assay type: functional; details: route intraperitoneal; in short: as §4
[17] = Antitumor activity against mouse early Lewis lung carcinoma allografted in BDF1 mouse assessed as increase in host life span at 38 mg/kg, ip administered as single dose on 1 or 2 days post-tumor implantation; assay type: functional; details: route intraperitoneal; in short: as §3
[18] = Antitumor activity against mouse early Lewis lung carcinoma allografted in BDF1 mouse assessed as time delay in tumor growth at 38 mg/kg, ip administered as single dose on 1 or 2 days post-tumor implantation; assay type: functional; details: route intraperitoneal; in short: as §4
[19] = Ratio of ED50 for antitumor activity against mouse L1210 cells allografted in ip dosed mouse to LD10 for mouse
[20] = Antitumor activity against mouse early Lewis lung carcinoma allografted in BDF1 mouse assessed as time delay in tumor growth at 25 mg/kg, ip administered as single dose on 1 or 2 days post-tumor implantation; assay type: functional; details: route intraperitoneal; in short: as §4
[21] = Antitumor activity against mouse early Lewis lung carcinoma allografted in BDF1 mouse assessed as increase in host life span at 25 mg/kg, ip administered as single dose on 1 or 2 days post-tumor implantation; assay type: functional; details: route intraperitoneal; in short: as §3
[22] = Antitumor activity against mouse early Lewis lung carcinoma allografted in ip dosed BDF1 mouse assessed as disease cure administered as single dose on 1 or 2 days post-tumor implantation measured for 80 days post-drug treatment; assay type: functional
In short: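 BDF1 mice implanted sc by trocar with ~40 mg Lewis lung fragments from sterile donor tumors. A single ip dose was given on day 1 or 2 after implant, in water or saline vehicle. Cures were scored in animals observed for at least 80 days after treatment. Drug-toxicity controls were matched non-tumor-bearing mice monitored for body weight and deaths.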

[23] = Antitumor activity against mouse early Lewis lung carcinoma allografted in BDF1 mouse assessed as increase in host life span at 30 mg/kg, ip administered as single dose on 1 or 2 days post-tumor implantation; assay type: functional; details: route intraperitoneal; in short: as §3
[24] = Antitumor activity against mouse early Lewis lung carcinoma allografted in BDF1 mouse assessed as increase in host life span at 20 mg/kg, ip administered as single dose on 1 or 2 days post-tumor implantation; assay type: functional; details: route intraperitoneal; in short: as §3
[25] = Antitumor activity against mouse early Lewis lung carcinoma allografted in BDF1 mouse assessed as time delay in tumor growth at 20 mg/kg, ip administered as single dose on 1 or 2 days post-tumor implantation; assay type: functional; details: route intraperitoneal; in short: as §4
[26] = Antitumor activity against mouse early Lewis lung carcinoma allografted in BDF1 mouse assessed as time delay in tumor growth at 30 mg/kg, ip administered as single dose on 1 or 2 days post-tumor implantation; assay type: functional; details: route intraperitoneal; in short: as §4

CC(=O)OC[C@H]1CC[C@H](NC(=O)N(CCF)N=O)CC1
inhibition [1]: inactive | ILS at 48 mg/kg [2]: 26% | ILS at 32 mg/kg [3]: 13% | ILS [4]: >25% | inhibition [5]: inactive | ILS at 21 mg/kg [6]: 24% | Activity [7]: inactive | ILS at 48 mg/kg [8]: 7% | Activity [9]: inactive | inhibition [10]: inactive | Activity [11]: inactive | inhibition [12]: inactive | Time [13]: 1.3 days | ILS at 21 mg/kg [14]: 26% | Activity [15]: inactive | Time [16]: 12 days

O=NN(CCCl)C(=O)N[C@H]1CC[C@@H](CC(=O)O)CC1
ILS at 38 mg/kg [17]: 42% | ILS [4]: <25% | inhibition [5]: inactive | Time [18]: 9.2 days | Ratio [19]: 0.4 | Time [20]: 8.2 days | ILS at 25 mg/kg [21]: 59% | Activity [22]: >50%

C[C@H]1SC[C@@H](NC(=O)N(CCCl)N=O)CS1
ILS at 30 mg/kg [23]: 42% | ILS [4]: <25% | inhibition [5]: inactive | Ratio [19]: 0.4 | ILS at 20 mg/kg [24]: 0% | Time [25]: 8.1 days | Time [26]: 18 days | Activity [22]: 10%
